From ChEMBL document CHEMBL4732237, “Discovery of 4-alkoxy-2-aryl-6,7-dimethoxyquinolines as a new class of topoisomerase I inhibitors endowed with potent in vitro anticancer activity” (2021)

Each molecule was assayed on UACC-257 (assay: Growth inhibition of human UACC-257 cells at 10 uM incubated for 48 hrs by sulforhodamine B assay relative to control). Conditions: read-out: GI.
Assay type: functional
Method in brief: (§1)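 NCI one-dose screen across a 59-line panel. Cells were grown in RPMI 1640 with 5% FBS and 2 mM L-glutamine, plated and pre-incubated 24 h, then exposed to drug for 48 h at 37 °C, 5% CO2. Adherent cells were fixed with cold TCA (10% final), stained with 0.4% SRB in 1% acetic acid and read at 515 nm. Result is percent growth relative to no-drug control and time-zero cell count.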
Molecule COc1cc2nc(-c3ccc(C(F)(F)F)cc3)cc(OCCN3CCCC3)c2cc1OC has an inhibition of growth at 10 µM of 13%.

These molecules were tested on NCI-H522 (assay: Growth inhibition of human NCI-H522 cells at 10 uM incubated for 48 hrs by sulforhodamine B assay relative to control). Conditions: read-out: GI.
Assay type: functional
Method in brief: (§2)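 NCI one-dose screen. Cells grown in RPMI 1640 with 5% FBS and 2 mM L-glutamine, plated and incubated 24 h at 37 °C, 5% CO2. DMSO-dissolved drug added, then 48 h further incubation. Adherent cells fixed with cold TCA, suspension cells fixed after settling. Stained with 0.4% SRB, absorbance read at 515 nm. Reported as percent growth relative to no-drug control and time-zero cell number.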
COc1cc2nc(-c3ccc(C(F)(F)F)cc3)cc(OCCN3CCCC3)c2cc1OC gave an inhibition of growth at 10 µM of 13%.

Each molecule was assayed on MDA-MB-435 (assay: Growth inhibition of human MDA-MB-435 cells at 10 uM incubated for 48 hrs by sulforhodamine B assay relative to control). Conditions: read-out: GI.
Assay type: functional
Method in brief: (§3)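 NCI-60 single-dose screen. Cells were grown in RPMI 1640 with 5% FBS and 2 mM L-glutamine and plated 24 h before drug addition. Compound was added at one concentration in DMSO-derived medium and incubated for 48 h at 37 °C in 5% CO2. Read-out was SRB protein stain at 515 nm. Result is percent growth versus the no-drug control and the time-zero cell count; values below 0 indicate lethality.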
COc1cc2nc(-c3ccc(C(F)(F)F)cc3)cc(OCCN3CCCC3)c2cc1OC gave an inhibition of growth at 10 µM of 13%.

The molecules below were run on NCI-H460 (assay: Growth inhibition of human NCI-H460 cells at 10 uM incubated for 48 hrs by sulforhodamine B assay relative to control). Conditions: read-out: GI.
Assay type: functional
Method in brief: as §2
With COc1cc2nc(-c3ccc(C(F)(F)F)cc3)cc(OCCN3CCCC3)c2cc1OC the inhibition of growth at 10 µM was 13%.

The molecules below were run on SW-620 (assay: Growth inhibition of human SW-620 cells at 10 uM incubated for 48 hrs by sulforhodamine B assay relative to control). Conditions: read-out: GI.
Assay type: functional
Method in brief: as §1
Molecule COc1cc2nc(-c3ccc(C(F)(F)F)cc3)cc(OCCN3CCCC3)c2cc1OC has an inhibition of growth at 10 µM of 13%.

These molecules were tested on OVCAR-8 (assay: Growth inhibition of human OVCAR-8 cells at 10 uM incubated for 48 hrs by sulforhodamine B assay relative to control). Conditions: read-out: GI.
Assay type: functional
Method in brief: as §2
COc1cc2nc(-c3ccc(C(F)(F)F)cc3)cc(OCCN3CCCC3)c2cc1OC was tested, and the inhibition of growth at 10 µM was 13%.

The molecules below were run on PC-3 (assay: Growth inhibition of human PC-3 cells at 10 uM incubated for 48 hrs by sulforhodamine B assay relative to control). Conditions: read-out: GI.
Assay type: functional
Method in brief: as §2
COc1cc2nc(-c3ccc(C(F)(F)F)cc3)cc(OCCN3CCCC3)c2cc1OC gave an inhibition of growth at 10 µM of 13%.

These molecules were tested on SR (assay: Growth inhibition of human SR cells at 10 uM incubated for 48 hrs by sulforhodamine B assay relative to control). Conditions: read-out: GI.
Assay type: functional
Method in brief: as §2
In the case of COc1cc2nc(-c3ccc(C(F)(F)F)cc3)cc(OCCN3CCCC3)c2cc1OC, the inhibition of growth at 10 µM is reported as 13%.

These molecules were tested on KM12 (assay: Growth inhibition of human KM12 cells at 10 uM incubated for 48 hrs by sulforhodamine B assay relative to control). Conditions: read-out: GI.
Assay type: functional
Method in brief: as §3
Work on COc1cc2nc(-c3ccc(C(F)(F)F)cc3)cc(OCCN3CCCC3)c2cc1OC yielded an inhibition of growth at 10 µM of 13%.

What follows are molecules tested on OVCAR-4 (assay: Growth inhibition of human OVCAR-4 cells at 10 uM incubated for 48 hrs by sulforhodamine B assay relative to control). Conditions: read-out: GI.
Assay type: functional
Method in brief: as §2
COc1cc2nc(-c3ccc(C(F)(F)F)cc3)cc(OCCN3CCCC3)c2cc1OC gave an inhibition of growth at 10 µM of 13%.

These molecules were tested on T47D (assay: Growth inhibition of human T47D cells at 10 uM incubated for 48 hrs by sulforhodamine B assay relative to control). Conditions: read-out: GI.
Assay type: functional
Method in brief: as §1
COc1cc2nc(-c3ccc(C(F)(F)F)cc3)cc(OCCN3CCCC3)c2cc1OC was tested, and the inhibition of growth at 10 µM was 13%.

These molecules were tested on SK-MEL-5 (assay: Growth inhibition of human SK-MEL-5 cells at 10 uM incubated for 48 hrs by sulforhodamine B assay relative to control). Conditions: read-out: GI.
Assay type: functional
Method in brief: as §2
For COc1cc2nc(-c3ccc(C(F)(F)F)cc3)cc(OCCN3CCCC3)c2cc1OC, the inhibition of growth at 10 µM was 13%.

These molecules were tested on OVCAR-5 (assay: Growth inhibition of human OVCAR-5 cells at 10 uM incubated for 48 hrs by sulforhodamine B assay relative to control). Conditions: read-out: GI.
Assay type: functional
Method in brief: as §2
With COc1cc2nc(-c3ccc(C(F)(F)F)cc3)cc(OCCN3CCCC3)c2cc1OC the inhibition of growth at 10 µM was 13%.

These molecules were tested on NCI-H23 (assay: Growth inhibition of human NCI-H23 cells at 10 uM incubated for 48 hrs by sulforhodamine B assay relative to control). Conditions: read-out: GI.
Assay type: functional
Method in brief: as §2
COc1cc2nc(-c3ccc(C(F)(F)F)cc3)cc(OCCN3CCCC3)c2cc1OC showed an inhibition of growth at 10 µM of 13%.

These molecules were tested on HOP-62 (assay: Growth inhibition of human HOP-62 cells at 10 uM incubated for 48 hrs by sulforhodamine B assay relative to control). Conditions: read-out: GI.
Assay type: functional
Method in brief: as §3
Work on COc1cc2nc(-c3ccc(C(F)(F)F)cc3)cc(OCCN3CCCC3)c2cc1OC yielded an inhibition of growth at 10 µM of 13%.

The molecules below were run on Malme-3M (assay: Growth inhibition of human Malme-3M cells at 10 uM incubated for 48 hrs by sulforhodamine B assay relative to control). Conditions: read-out: GI.
Assay type: functional
Method in brief: as §2
Work on COc1cc2nc(-c3ccc(C(F)(F)F)cc3)cc(OCCN3CCCC3)c2cc1OC yielded an inhibition of growth at 10 µM of 13%.

Each molecule was assayed on SN12C (assay: Growth inhibition of human SN12C cells at 10 uM incubated for 48 hrs by sulforhodamine B assay relative to control). Conditions: read-out: GI.
Assay type: functional
Method in brief: as §2
Molecule COc1cc2nc(-c3ccc(C(F)(F)F)cc3)cc(OCCN3CCCC3)c2cc1OC has an inhibition of growth at 10 µM of 13%.

These molecules were tested on UACC-62 (assay: Growth inhibition of human UACC-62 cells at 10 uM incubated for 48 hrs by sulforhodamine B assay relative to control). Conditions: read-out: GI.
Assay type: functional
Method in brief: as §1
COc1cc2nc(-c3ccc(C(F)(F)F)cc3)cc(OCCN3CCCC3)c2cc1OC was tested, and the inhibition of growth at 10 µM was 13%.
